ChEMBL document CHEMBL4265871, “Novel alkylated azoles as potent antifungals” (Eur J Med Chem, 2017)
In brackets after ≈: the same amount, converted by molar mass. Activity calls are given as the source filed them. No cut-off for these calls is given here.

How the values were obtained:
Candida albicans [1] = assay: Antifungal activity against Candida albicans ATCC 10231 incubated for 48 hrs by modified CLSI M27-A3 protocol based method; format: functional; settings: ATCC 10231, 48 h, read-out: MIC100
Procedure, shortened: (§1)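 For C. albicans ATCC 10231, C. krusei ATCC 6258 and C. parapsilosis ATCC 22019, MIC-0 was read, meaning complete growth inhibition. For azole controls, MIC-2 (50% growth inhibition) was reported instead. Caspofungin and voriconazole were tested here; other controls came from earlier work.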

Candida albicans [2] = assay: Antifungal activity against Candida albicans ATCC 64124 incubated for 48 hrs by modified CLSI M27-A3 protocol based method; format: functional; settings: ATCC 64124, 48 h
Candida albicans [3] = assay: Antifungal activity against ITC and FLC-susceptible Candida albicans ATCC MYA-2876 incubated for 48 hrs by modified CLSI M27-A3 protocol based method; format: functional; settings: ATCC MYA-2876, 48 h
Procedure, shortened: (§2)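 Because these Candida strains show trailing growth, MIC-2 was read, meaning 50% growth inhibition. Caspofungin and voriconazole were tested here; other controls came from earlier work.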

Candida albicans [4] = assay: Antifungal activity against ITC and FLC-resistant Candida albicans ATCC MYA-90819 incubated for 48 hrs by modified CLSI M27-A3 protocol based method; format: functional; settings: ATCC MYA-90819, 48 h
Candida albicans [5] = assay: Antifungal activity against ITC and FLC-susceptible Candida albicans ATCC MYA-2310 incubated for 48 hrs by modified CLSI M27-A3 protocol based method; format: functional; settings: ATCC MYA-2310, 48 h
Candida albicans [6] = assay: Antifungal activity against ITC and FLC-resistant Candida albicans ATCC 1237 incubated for 48 hrs by modified CLSI M27-A3 protocol based method; format: functional; settings: ATCC 1237, 48 h; procedure, shortened: as §2
Candida albicans [7] = assay: Antifungal activity against ITC and FLC-resistant Candida albicans ATCC MYA-1003 incubated for 48 hrs by modified CLSI M27-A3 protocol based method; format: functional; settings: ATCC MYA-1003, 48 h; procedure, shortened: as §2
Nakaseomyces glabratus = assay: Antifungal activity against Candida glabrata ATCC 2001 incubated for 48 hrs by modified CLSI M27-A3 protocol based method; format: functional; settings: ATCC 2001, 48 h
Pichia kudriavzevii = assay: Antifungal activity against Candida krusei ATCC 6258 incubated for 48 hrs by modified CLSI M27-A3 protocol based method; format: functional; settings: ATCC 6258, 48 h, read-out: MIC100; procedure, shortened: as §1
Candida parapsilosis = assay: Antifungal activity against Candida parapsilosis ATCC 22019 incubated for 48 hrs by modified CLSI M27-A3 protocol based method; format: functional; settings: Lodderomyces parapsilosis, ATCC 22019, 48 h; read-out: MIC100; procedure, shortened: as §1
Aspergillus flavus = assay: Antifungal activity against Aspergillus flavus ATCC MYA-3631 incubated for 48 hrs by CLSI M38-A2 protocol based method; format: functional; settings: ATCC MYA-3631, 48 h, read-out: MIC100
Aspergillus nidulans = assay: Antifungal activity against Aspergillus nidulans ATCC 38163 incubated for 48 hrs by CLSI M38-A2 protocol based method; format: functional; settings: ATCC 38163, 48 h, read-out: MIC100
Aspergillus terreus = assay: Antifungal activity against Aspergillus terreus ATCC MYA-3633 incubated for 48 hrs by CLSI M38-A2 protocol based method; format: functional; settings: ATCC MYA-3633, 48 h, read-out: MIC100
[8] = Hemolytic activity in mouse erythrocytes assessed as hemolysis level at 1.95 ug/ml incubated for 1 hr at 37 degC; format: ADME, cell-based, Erythrocyte; settings: read-out: Activity
Procedure, shortened: (§3)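 Mouse erythrocytes incubated 1 h at 37 °C with test agents over 1.95 to 125 µg/mL. Percent lysis is read for each concentration.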

[9] = Hemolytic activity in mouse erythrocytes assessed as hemolysis level at 3.9 ug/ml incubated for 1 hr at 37 degC; format: ADME, cell-based, Erythrocyte; settings: read-out: Activity; procedure, shortened: as §3
[10] = Hemolytic activity in mouse erythrocytes assessed as hemolysis level at 7.8 ug/ml incubated for 1 hr at 37 degC; format: ADME, cell-based, Erythrocyte; settings: read-out: Activity; procedure, shortened: as §3
[11] = Hemolytic activity in mouse erythrocytes assessed as hemolysis level at 15.6 ug/ml incubated for 1 hr at 37 degC; format: ADME, cell-based, Erythrocyte; settings: read-out: Activity; procedure, shortened: as §3
[12] = Hemolytic activity in mouse erythrocytes assessed as hemolysis level at 31.3 ug/ml incubated for 1 hr at 37 degC; format: ADME, cell-based, Erythrocyte; settings: read-out: Activity; procedure, shortened: as §3
[13] = Hemolytic activity in mouse erythrocytes assessed as hemolysis level at 125 ug/ml incubated for 1 hr at 37 degC; format: ADME, cell-based, Erythrocyte; settings: read-out: Activity; procedure, shortened: as §3
in vitro = settings: mouse, erythrocyte
A549 = assay: Toxicity in human A549 cells assessed as cell viability at 15.6 ug/ml incubated for 24 hrs by resazurin dye based assay; settings: a549, 24 h
BEAS-2B = assay: Toxicity in human BEAS2B cells assessed as cell viability at 15.6 ug/ml incubated for 24 hrs by resazurin dye based assay
Candida albicans [14] = assay: Induction of membrane permeabilization in Candida albicans ATCC 10231 at 1 to 4 times MIC incubated for 1 hr by propidium iodide staining based fluorescence microscopy; format: functional, organism-based
Procedure, shortened: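 C. albicans ATCC 10231 treated at 1× and 4× MIC and stained with propidium iodide, a membrane-impermeant dye, to detect membrane damage. Untreated cells, FLC (7.8 µg/mL) and KANB (C14) (7.8 µg/mL) serve as comparators.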

## CCC(O)(Cn1cncn1)c1ccc(F)cc1F (stereo not drawn)
Candida albicans [1]
  MIC: 61.6 µM (≈ 15.6 µg/mL)
Candida albicans [2]
  MIC50: > 124 µM
Candida albicans [3]
  MIC50: 61.6 µM (≈ 15.6 µg/mL)
Candida albicans [4]
  MIC50: 124 µM (≈ 31.3 µg/mL)
Candida albicans [5]
  MIC50: > 124 µM
Candida albicans [6]
  MIC50: > 124 µM
Candida albicans [7]
  MIC50: 30.8 µM (≈ 7.8 µg/mL)
Nakaseomyces glabratus
  MIC50: > 124 µM
Pichia kudriavzevii
  MIC: 30.8 µM (≈ 7.8 µg/mL)
Candida parapsilosis
  MIC: 1.9 µM (≈ 0.481 µg/mL)
Aspergillus flavus
  MIC: > 124 µM
Aspergillus nidulans
  MIC: 124 µM (≈ 31.3 µg/mL)
Aspergillus terreus
  MIC: > 124 µM

## C[C@@H]1[C@H](O)[C@@H](C)/C=C/C=C/C=C/C=C/C=C/C=C/C=C/[C@H](O[C@@H]2O[C@H](C)[C@@H](O)[C@H](N)[C@@H]2O)C[C@@H]2O[C@](O)(C[C@@H](O)C[C@@H](O)[C@H](O)CC[C@@H](O)C[C@@H](O)CC(=O)O[C@H]1C)C[C@H](O)[C@H]2C(=O)O [AMPHOTERICIN B]
Candida albicans [3]; read-out: MIC100
  MIC: 2.1 µM (≈ 1.94 µg/mL)
Candida albicans [4]
  MIC: 1.1 µM (≈ 1.02 µg/mL)
Candida albicans [5]; read-out: MIC100
  MIC: 2.1 µM (≈ 1.94 µg/mL)
Nakaseomyces glabratus
  MIC: 2.1 µM (≈ 1.94 µg/mL)
Candida parapsilosis
  MIC: 2.1 µM (≈ 1.94 µg/mL)
Aspergillus nidulans
  MIC: 16.9 µM (≈ 15.6 µg/mL)
Aspergillus terreus
  MIC: 4.2 µM (≈ 3.88 µg/mL)
[8]
  hemolysis at 1 h, 1.95 ug/ml: 1.7%
[9]
  hemolysis at 1 h, 3.9 ug/ml: 3.4%
[10]
  hemolysis at 1 h, 7.8 ug/ml: 3.7%
[11]
  hemolysis at 1 h, 15.6 ug/ml: 32%
[12]
  hemolysis at 1 h, 31.3 ug/ml: 80%
[13]
  hemolysis at 1 h, 125 ug/ml: 92.6%
In vitro
  hemolysis at 1 h: 90.3%
A549
  viability: 30%
BEAS-2B
  viability: 30%

## CCC(O)(Cn1cncn1)c1ccc(Cl)cc1Cl (stereo not drawn)
Candida albicans [1]
  MIC: 13.6 µM (≈ 3.89 µg/mL)
Candida albicans [2]
  MIC50: > 109 µM
Candida albicans [3]
  MIC50: 3.4 µM (≈ 0.973 µg/mL)
Candida albicans [4]
  MIC50: 0.84 µM (≈ 0.24 µg/mL)
Candida albicans [5]
  MIC50: 3.4 µM (≈ 0.973 µg/mL)
Candida albicans [6]
  MIC50: 3.4 µM (≈ 0.973 µg/mL)
Candida albicans [7]
  MIC50: 6.8 µM (≈ 1.95 µg/mL)
Nakaseomyces glabratus
  MIC50: 13.6 µM (≈ 3.89 µg/mL)
Pichia kudriavzevii
  MIC: 3.4 µM (≈ 0.973 µg/mL)
Candida parapsilosis
  MIC: < 0.1 µM
Aspergillus flavus
  MIC: 54.5 µM (≈ 15.6 µg/mL)
Aspergillus nidulans
  MIC: 27.3 µM (≈ 7.81 µg/mL)
Aspergillus terreus
  MIC: 13.6 µM (≈ 3.89 µg/mL)

## CCCC(O)(Cn1cncn1)c1ccc(F)cc1F (stereo not drawn)
Candida albicans [1]
  MIC: 14.6 µM (≈ 3.9 µg/mL)
Candida albicans [2]
  MIC50: 117 µM (≈ 31.3 µg/mL)
Candida albicans [3]
  MIC50: 58.4 µM (≈ 15.6 µg/mL)
Candida albicans [4]
  MIC50: 58.4 µM (≈ 15.6 µg/mL)
Candida albicans [5]
  MIC50: 29.2 µM (≈ 7.8 µg/mL)
Candida albicans [6]
  MIC50: 117 µM (≈ 31.3 µg/mL)
Candida albicans [7]
  MIC50: 14.6 µM (≈ 3.9 µg/mL)
Nakaseomyces glabratus
  MIC50: > 117 µM
Pichia kudriavzevii
  MIC: 0.22 µM (≈ 0.0588 µg/mL)
Candida parapsilosis
  MIC: 0.22 µM (≈ 0.0588 µg/mL)
Aspergillus flavus
  MIC: > 117 µM
Aspergillus nidulans
  MIC: 29.2 µM (≈ 7.8 µg/mL)
Aspergillus terreus
  MIC: 58.4 µM (≈ 15.6 µg/mL)

## CCCCCCCCCCC(O)(Cn1cncn1)c1ccc(F)cc1F (stereo not drawn)
Candida albicans [1]
  MIC: 21.3 µM (≈ 7.78 µg/mL)
Candida albicans [2]
  MIC50: 42.7 µM (≈ 15.6 µg/mL)
Candida albicans [3]
  MIC50: 21.3 µM (≈ 7.78 µg/mL)
Candida albicans [4]
  MIC50: 85.6 µM (≈ 31.3 µg/mL)
Candida albicans [5]
  MIC50: 21.3 µM (≈ 7.78 µg/mL)
Candida albicans [6]
  MIC50: > 85.6 µM
Candida albicans [7]
  MIC50: > 85.6 µM
Nakaseomyces glabratus
  MIC50: 21.3 µM (≈ 7.78 µg/mL)
Pichia kudriavzevii
  MIC: 0.66 µM (≈ 0.241 µg/mL)
Candida parapsilosis
  MIC: 0.33 µM (≈ 0.121 µg/mL)
Aspergillus flavus
  MIC: > 85.6 µM
Aspergillus nidulans
  MIC: 0.66 µM (≈ 0.241 µg/mL)
Aspergillus terreus
  MIC: 10.7 µM (≈ 3.91 µg/mL)
Candida albicans [14]
  Activity: inactive

## N[n+]1cnn(CC(=O)c2ccc(Cl)cc2Cl)c1
Candida albicans [1]
  MIC: > 102 µM
Candida albicans [2]
  MIC50: > 102 µM
Candida albicans [3]
  MIC50: > 102 µM
Candida albicans [4]
  MIC50: > 102 µM
Candida albicans [5]
  MIC50: > 102 µM
Candida albicans [6]
  MIC50: > 102 µM
Candida albicans [7]
  MIC50: > 102 µM
Nakaseomyces glabratus
  MIC50: > 102 µM
Pichia kudriavzevii
  MIC: > 102 µM
Candida parapsilosis
  MIC: > 102 µM
Aspergillus flavus
  MIC: > 102 µM
Aspergillus nidulans
  MIC: > 102 µM
Aspergillus terreus
  MIC: > 102 µM

## CCCCCC(O)(Cn1cncn1)c1cccc(Cl)c1 (stereo not drawn)
Candida albicans [1]
  MIC: > 106 µM
Candida albicans [2]
  MIC50: 106 µM (≈ 31.3 µg/mL)
Candida albicans [3]
  MIC50: > 106 µM
Candida albicans [4]
  MIC50: 13.3 µM (≈ 3.91 µg/mL)
Candida albicans [5]
  MIC50: 6.6 µM (≈ 1.94 µg/mL)
Candida albicans [6]
  MIC50: 6.6 µM (≈ 1.94 µg/mL)
Candida albicans [7]
  MIC50: > 106 µM
Nakaseomyces glabratus
  MIC50: > 106 µM
Pichia kudriavzevii
  MIC: > 106 µM
Candida parapsilosis
  MIC: > 106 µM
Aspergillus flavus
  MIC: 13.3 µM (≈ 3.91 µg/mL)
Aspergillus nidulans
  MIC: 0.2 µM (≈ 0.0588 µg/mL)
Aspergillus terreus
  MIC: 1.6 µM (≈ 0.47 µg/mL)

## CCCCCCC(O)(Cn1cncn1)c1cccc(Cl)c1 (stereo not drawn)
Candida albicans [1]
  MIC: > 102 µM
Candida albicans [2]
  MIC50: 102 µM (≈ 31.3 µg/mL)
Candida albicans [3]
  MIC50: > 102 µM
Candida albicans [4]
  MIC50: 25.3 µM (≈ 7.79 µg/mL)
Candida albicans [5]
  MIC50: 25.3 µM (≈ 7.79 µg/mL)
Candida albicans [6]
  MIC50: 25.3 µM (≈ 7.79 µg/mL)
Candida albicans [7]
  MIC50: > 102 µM
Nakaseomyces glabratus
  MIC50: > 102 µM
Pichia kudriavzevii
  MIC: > 102 µM
Candida parapsilosis
  MIC: > 102 µM
Aspergillus flavus
  MIC: > 102 µM
Aspergillus nidulans
  MIC: 12.7 µM (≈ 3.91 µg/mL)
Aspergillus terreus
  MIC: > 102 µM
